Screens from PubChem.
A selection: hits, their analogues and other compounds. The true share with any hit is near 2.2%.
Granule exo inh – blocks lytic granule exocytosis | TALL-104 LAMP-1 surface exposure, flow cytometry; cells stimulated with thapsigargin and PMA | inhibition, % at 10 µM | hit rate 0.66% among 360,000 | AID 651702;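 active means inhibition above about 55%, limit read from the data; inconclusive means no clear call, values can overlap the other calls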
Myeloid diff 2 – promotes myeloid progenitor differentiation. hit rate 1% among 360,000. calls only at 10 µM. ER-HoxA9 myeloid progenitors, lysozyme-GFP differentiation, flow cytometry;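 active means normalized GFP-positive differentiation at or above the plate's own cutoff, the solvent-only control mean plus 3 SD; inconclusive means no clear call, values can overlap the other calls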;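 further: cells exposed to compound for four days before flow analysis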
HNF4A DNA FP – change in binding of human HNF4 alpha to DNA; P41235; HNF4a-FITC DNA binding, fluorescence polarization, 1 h; activity change, % at 10 µM; hit rate 0.3% among 360,000; AID 1224865; in the data active means activity change above about 30%, passing the limit was not always enough
CSN deneddyl inh – CSN deneddylation inhibition; inhibition, % at 12.5 µM; hit rate 0.38% among 360,000; Purified CSN, SCF-Nedd8-OG deneddylation, fluorescence polarization; Q92905;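 active means pattern-corrected inhibition above about 35%, with an unprinted fluorescence ratio check between 0.5 and 1.5, limit read from the data, passing the limit was not always enough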;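 further: 0% = enzyme with substrate and 100% = substrate without enzyme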
Target sequence (Q92905 whole entry, looked up, one chain of several): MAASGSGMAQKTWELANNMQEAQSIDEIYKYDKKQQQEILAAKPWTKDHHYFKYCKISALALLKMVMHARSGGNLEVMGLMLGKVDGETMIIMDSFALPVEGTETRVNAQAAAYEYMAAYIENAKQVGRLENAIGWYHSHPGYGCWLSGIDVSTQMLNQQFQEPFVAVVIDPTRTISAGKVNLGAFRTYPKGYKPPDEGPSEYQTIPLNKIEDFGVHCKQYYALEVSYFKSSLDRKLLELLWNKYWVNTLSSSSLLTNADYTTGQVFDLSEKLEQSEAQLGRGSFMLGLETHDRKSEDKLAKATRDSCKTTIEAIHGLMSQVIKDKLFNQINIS
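Assay system: purified human Csn5 enzyme expressed in HEK293T cells; Input: 0.24 nM Csn5 enzyme, final concentration; Reagent: 10 nM SCFSkp2-Nedd8OG; Compound dosing: 12.5 µM single point; Times: reaction 90 min, room temperature; Technique: fluorescence polarization readout.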
* hit, by the source's call; i = inactive; ? = inconclusive; . = not tested or not shown; + = active, no number.

SMILES	Granule exo inh	Myeloid diff 2	HNF4A DNA FP	CSN deneddyl inh
c1ccc(-c2noc(-c3ccncc3)n2)nc1	-2.3	i	2.4	8.5
N=C1S/C(=C\c2ccc(-c3cccc(Cl)c3)o2)C(=O)N1c1nccs1	73.4*	i	-18.4	2.8
C/C(N)=C(/C#N)C(=O)COC(=O)C1CCC(C(C)(C)C)CC1 (centres undefined)	3.6	i	-1.1	116.8*
O=c1[nH]c(C2CCCN(S(=O)(=O)c3ccc(F)cc3)C2)nc2c1nnn2Cc1ccc(F)cc1 (centres undefined)	6.9	i	0.2	1.2
CC(C)c1ccc(NC2CCCN(C(=O)CCN3CCCC3=O)C2)cc1 (centres undefined)	0.2	+	3.1	-0.6
CC(C)CN1C(=O)NC(NC(=O)c2ccco2)(C(F)(F)F)C1=O (centres undefined)	2.8	i	38.6*	-0.9
O=C1NC(=S)NC1=Cc1ccc2c(c1)CCC2	4.3	?	39.5*	2.8
Cc1ccc(OCCN2C(=O)C(=O)c3cc(C)ccc32)cc1	71.7*	.	1.2	4.3
O=C(CCc1ccccc1)NC1CCS(=O)(=O)C1 (centres undefined)	-1.4	i	-0.9	-8.0
COc1ccc(C(=O)CSc2nc3nn(-c4ccccc4)c(=O)c-3c3n2CCCCC3)c(OC)c1	-2.2	i	-4.1	0.0
COC(=O)c1ccc(NC(=O)C(=O)N2CCN(C(=S)Nc3ccc(OC)cc3)CC2)cc1	-2.4	i	2.2	-11.2
COc1ccc(NC(=O)C2CCCC2)cc1S(=O)(=O)N1CCOCC1	-4.0	i	0.6	5.2
CCOC(=O)c1cccc(S(=O)(=O)N2CCOCC2)c1	-3.0	i	-1.4	-3.0
Nc1nc(N)nc(-c2ccc(Cl)cc2)n1	0.4	i	-1.3	-3.4
COc1cccc(CN2CC(C(=O)NCCc3nccs3)CCC2=O)c1 (centres undefined)	-3.2	i	1.9	-0.2
COc1ccc(C(=O)c2coc3ccc(O)c(CN4CCCCC4)c23)cc1	-3.4	+	-3.1	-0.1
CCOc1cc(C(C(=O)NCC2CCCO2)N(C(=O)Cn2nnc3ccccc32)c2ccccc2C(C)=O)ccc1O (centres undefined)	17.9	i	-3.4	-0.7
Cc1ccc(-n2cc(C(=O)c3ccc(N4CCN(C)CC4)cc3)nn2)cc1Cl	-1.2	i	105.4*	-1.5
CCOC(=O)/C(=C/C=C1\Sc2cc(OCC)c(OCC)cc2N1CC)C(C)=O	-6.6	+	-103.6	-66.2
COc1ccc(-c2oc3ccc(N4CCOCC4)cc3c2C#Cc2ccc(N)cc2)cc1	-1.0	+	1.6	4.6
CC(NC(=O)C12CC3CC(CC(C3)C1)C2)C(=O)N/N=C/C1=C(N2CCOCC2)C(=C\c2cccc([N+](=O)[O-])c2)/CC1 (centres undefined)	0.2	i	0.9	3.5
COc1ccc2c(c1)c(CC(=O)Nc1cc(C)ccc1C)c(C)n2C(=O)c1ccc(Cl)cc1	-5.6	+	2.9	-10.1
O=C(C1CCN(S(=O)(=O)Cc2ccccc2)CC1)N1CCN(c2ncccn2)CC1	-0.1	i	0.7	101.0*
CS(=O)(=O)N(CC(=O)N1CCOCC1)c1cccc(Cl)c1	1.2	i	5.0	90.1*
CCOc1nc(N2CCOCC2)nc(N2CCOCC2)n1	-3.1	+	3.8	-2.4
SMILES	Granule exo inh	Myeloid diff 2	HNF4A DNA FP	CSN deneddyl inh
CC(C)c1ccc(NC(=O)NCc2cccnc2)cc1	-8.3	i	9.6	0.3
N#Cc1ccc2[nH]cc(CCO)c2c1	16.0	i	-2.1	1.0
CCCCCCCN1C(Nc2ccccc2)=NC[C@@H]1CC(C)C	-9.4	+	-1.2	2.0
CCOC(=O)C1C(=O)C=C(/C=C/c2ccc(N(C)C)cc2)CC1c1ccccc1 (centres undefined)	-2.7	+	118.1	119.6
N#C/C(=C/C1=C(N2CCOCC2)C(=C/c2ccc(Cl)cc2Cl)/CC1)C(=O)Nc1ccccc1F	5.5	+	26.5	31.8
COc1cccc(Nc2nc(C(N)Cc3ccc(F)cc3)cs2)n1 (centres undefined)	0.0	+	4.0	1.0
Cc1ccc(CNc2ccc3c(c2)OCO3)cc1	7.3	+	-60.4	-37.3
Cc1ccc(C(NC(=O)c2cccc(S(=O)(=O)N3CCN(C)CC3)c2)c2ccccc2)cc1 (centres undefined)	0.4	i	-1.5	-0.3
CC(C)c1ccc(-c2cc(C(=O)N3CCOCC3)c3cc(Br)ccc3n2)cc1	-9.5	i	5.7	5.9
O=C(CSc1nnc2scc(-c3ccccc3)n12)Nc1nsc(-c2ccc(Cl)cc2)n1	5.6	i	-6.7	46.9*
O=C(NC1CCCC1)c1cnn2c(C(F)(F)F)cc(-c3ccc4c(c3)OCO4)nc12	8.5	i	70.4*	21.6
CCCCCCc1nc(C(N)=O)c2[nH]c(=O)n(-c3ccccc3F)c2n1	-1.4	.	1.5	-2.3
COc1cc(/C=C2\CC(C(C)(C)C)C/C(=C\c3cc(OC)c(OC)c(OC)c3)C2=O)cc(OC)c1OC (centres undefined)	3.6	.	0.1	0.1
N#CCCOC1(C#CCN2CCCC2)CCCCC1	-3.7	i	0.0	-1.9
O=C1NC[C@H](c2ccccc2)N(CCC23CC4CC(CC(C4)C2)C3)C1=O	-7.3	i	5.1	74.4*
O=C(c1ccccc1)c1coc(-c2ccccc2)c1	-8.0	i	-0.8	-4.2
CCOC(=O)C1=CNS(=O)(=O)NC1c1ccc(C)cc1 (centres undefined)	-1.6	i	-1.7	-2.7
COCCNC(=O)C(c1ccc(Cl)cc1)N(CCOC)C(=O)CCC(=O)Nc1ccccn1 (centres undefined)	1.7	i	-4.1	3.9
CC(C)OC(=O)c1nn2c(C(F)(F)F)cc(-c3ccco3)nc2c1Cl	2.8	i	64.9*	13.8
Cc1ccc(NC(=O)c2ccc(COc3ccccc3[N+](=O)[O-])o2)nc1	0.7	+	4.1	1.0
COc1ccc(S(N)(=O)=O)cc1C(=O)OCCCC(=O)c1ccccc1	-3.1	i	5.3	-2.7
CCCCOc1ccc(OCCNC(=O)c2ccco2)cc1	-0.3	i	0.3	-2.8
O=S(=O)(N/N=C1/CC(c2ccccc2)Oc2ccccc21)c1ccccc1 (centres undefined)	-4.1	+	2.3	-1.7
CCOc1ccc(C(=O)C(CN2CCOCC2)c2ccccc2)cc1 (centres undefined)	2.0	i	-1.0	3.0
CCOc1ccc(S(=O)(=O)N2CCN(CC(O)COc3cccc([N+](=O)[O-])c3)CC2)cc1 (centres undefined)	26.6	i	5.6	-2.1
CCOCc1nnc(NC(=O)CS(=O)(=O)c2ccc(C)cc2)s1	-9.0	i	-3.1	-10.0
COc1cccc(-c2nc3nc(C)cc(C)n3c2Nc2c(C)cccc2C)c1	-5.6	i	53.3*	31.9
Cc1cc(NC(=O)CSc2nc(-c3cccs3)cc(C(F)(F)F)n2)no1	-2.4	+	-0.9	-0.8
NNC(=O)c1oc2nc(-c3ccc(Cl)cc3)cc(-c3ccccc3)c2c1N	-4.5	+	8.1	6.5
Cc1cc(NC(=O)CSc2c(C)[nH]c3ccccc23)no1	-1.9	+	0.2	1.8
